Source: ChEMBL document CHEMBL1137426, “Bivalent inhibitors of glutathione S-transferase: the effect of spacer length on isozyme selectivity” (Bioorg Med Chem Lett, 2006)

How the values were obtained:
[1] = species: Homo sapiens; experiment: Selectivity for GST A1-1 over GST P1-1
How it was run: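 Ratio of IC50s from CDNB–GSH conjugation assays. Each E. coli-expressed, purified enzyme at 20 nM, GSH and CDNB at the respective K_M. Inhibitor diluted from DMSO stock into water, final DMSO <1%. Absorbance at 340 nm for 1 min, four-log concentration span, triplicate.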

[2] = target: T1, Glutathione S-transferase A1 (Homo sapiens, UniProt P08263); experiment: Inhibition of GST A1-1
T1 sequence (P08263 whole entry): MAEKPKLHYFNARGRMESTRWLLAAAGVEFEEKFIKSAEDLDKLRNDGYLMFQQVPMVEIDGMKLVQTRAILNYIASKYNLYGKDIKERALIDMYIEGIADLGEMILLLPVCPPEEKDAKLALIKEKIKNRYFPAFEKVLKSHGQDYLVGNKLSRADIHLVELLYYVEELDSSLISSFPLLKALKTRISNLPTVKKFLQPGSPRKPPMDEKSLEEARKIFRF

[3] = target: Glutathione S-transferase P (Homo sapiens, UniProt P09211); experiment: Inhibition of GST P1-1
Sequence of Glutathione S-transferase P (P09211 whole entry): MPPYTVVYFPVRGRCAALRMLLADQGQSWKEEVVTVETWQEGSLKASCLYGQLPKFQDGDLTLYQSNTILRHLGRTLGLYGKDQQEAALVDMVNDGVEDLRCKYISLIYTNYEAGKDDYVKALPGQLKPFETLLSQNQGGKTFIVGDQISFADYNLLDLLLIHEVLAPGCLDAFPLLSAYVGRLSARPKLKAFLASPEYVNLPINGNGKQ

Selectivity ratio [1] | IC50 [2] [µM] | IC50 [3] [µM] | SMILES
30 | 0.0327 | – | C=C(CC)C(=O)c1ccc(OCC(=O)NCc2cc(CNC(=O)COc3ccc(C(=O)C(=C)CC)c(Cl)c3Cl)cc(C(N)=O)c2)c(Cl)c1Cl
29 | 0.024 | 0.704 | C=C(CC)C(=O)c1ccc(OCC(=O)NCC(=O)NCc2cc(CNC(=O)CNC(=O)COc3ccc(C(=O)C(=C)CC)c(Cl)c3Cl)cc(C(N)=O)c2)c(Cl)c1Cl
1.1 | 13.8 | 15 | C=C(CC)C(=O)c1ccc(OCC(=O)NCCCC(=O)NCc2cccc(C(N)=O)c2)c(Cl)c1Cl
– | 5 | – | C=C(CC)C(=O)c1ccc(OCC(=O)O)c(Cl)c1Cl [ETHACRYNIC ACID]
